# Calls of active or inactive are those of the source. The rule behind the calls is not given here.
# Legend:
# A549 = assay: Growth inhibition of human A549 cells assessed as cell growth at 10^-5 M after 48 hrs by sulforhodamine B assay; type: functional; settings: A549, 48 h, read-out: Activity
# Procedure, shortened: (§1)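 NCI 60-cell panel single high-dose screen: compound applied at 10^-5 M for 48 h, endpoint by sulforhodamine B protein-binding dye. Values reported as growth percent of treated cells relative to untreated control cells.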
# HOP-92 = assay: Growth inhibition of human HOP92 cells assessed as cell growth at 10^-5 M after 48 hrs by sulforhodamine B assay; type: functional; settings: HOP-92, 48 h, read-out: Activity; procedure, shortened: as §1
# NCI-H460 = assay: Growth inhibition of human NCI-H460 cells assessed as cell growth at 10^-5 M after 48 hrs by sulforhodamine B assay; type: functional; settings: NCI-H460, 48 h, read-out: Activity
# Procedure, shortened: (§2)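 NCI-60 single high-dose screen run under the NCI protocol. Cells were incubated with compound at 10^-5 M for 48 h. The end point was determined by sulforhodamine B protein staining. Results are reported as percent growth of treated cells relative to untreated control cells.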
# NCI-H522 = assay: Growth inhibition of human NCI-H522 cells assessed as cell growth at 10^-5 M after 48 hrs by sulforhodamine B assay; type: functional; settings: NCI-H522, 48 h, read-out: Activity; procedure, shortened: as §2
# HT-29 = assay: Growth inhibition of human HT-29 cells assessed as cell growth at 10^-5 M after 48 hrs by sulforhodamine B assay; type: functional; settings: HT-29, 48 h, read-out: Activity; procedure, shortened: as §1
# KM12 = assay: Growth inhibition of human KM12 cells assessed as cell growth at 10^-5 M after 48 hrs by sulforhodamine B assay; type: functional; settings: KM12, 48 h, read-out: Activity; procedure, shortened: as §1
# SW-620 = assay: Growth inhibition of human SW620 cells assessed as cell growth at 10^-5 M after 48 hrs by sulforhodamine B assay; type: functional; settings: SW-620, 48 h, read-out: Activity
# Procedure, shortened: (§3)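 NCI 60-cell panel single-dose screen under the NCI protocol. Cells are exposed to compound at one concentration (10^-5 M) for 48 h. The end point is protein staining with sulforhodamine B. Each line is reported as percent growth of treated cells relative to untreated control cells.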
# SF-295 = assay: Growth inhibition of human SF295 cells assessed as cell growth at 10^-5 M after 48 hrs by sulforhodamine B assay; type: functional; settings: SF-295, 48 h, read-out: Activity; procedure, shortened: as §2
# U-251 = assay: Growth inhibition of human U251 cells assessed as cell growth at 10^-5 M after 48 hrs by sulforhodamine B assay; type: functional; settings: U-251, 48 h, read-out: Activity; procedure, shortened: as §3
# MDA-MB-435 = assay: Growth inhibition of human MDA-MB-435 cells assessed as cell growth at 10^-5 M after 48 hrs by sulforhodamine B assay; type: functional; settings: MDA-MB-435, 48 h, read-out: Activity; procedure, shortened: as §2
# SK-MEL-28 = assay: Growth inhibition of human SK-MEL-28 cells assessed as cell growth at 10^-5 M after 48 hrs by sulforhodamine B assay; type: functional; settings: SK-MEL-28, 48 h, read-out: Activity; procedure, shortened: as §2
# UACC-62 = assay: Growth inhibition of human UACC62 cells assessed as cell growth at 10^-5 M after 48 hrs by sulforhodamine B assay; type: functional; settings: UACC-62, 48 h, read-out: Activity; procedure, shortened: as §3
# OVCAR-3 = assay: Growth inhibition of human OVCAR3 cells assessed as cell growth at 10^-5 M after 48 hrs by sulforhodamine B assay; type: functional; settings: OVCAR-3, 48 h, read-out: Activity; procedure, shortened: as §2
# OVCAR-4 = assay: Growth inhibition of human OVCAR4 cells assessed as cell growth at 10^-5 M after 48 hrs by sulforhodamine B assay; type: functional; settings: OVCAR-4, 48 h, read-out: Activity; procedure, shortened: as §2
# OVCAR-8 = assay: Growth inhibition of human OVCAR8 cells assessed as cell growth at 10^-5 M after 48 hrs by sulforhodamine B assay; type: functional; settings: OVCAR-8, 48 h, read-out: Activity; procedure, shortened: as §2
# SK-OV-3 = assay: Growth inhibition of human SKOV3 cells assessed as cell growth at 10^-5 M after 48 hrs by sulforhodamine B assay; type: functional; settings: SK-OV-3, 48 h, read-out: Activity; procedure, shortened: as §3
# A498 = assay: Growth inhibition of human A498 cells assessed as cell growth at 10^-5 M after 48 hrs by sulforhodamine B assay; type: functional; settings: A498, 48 h, read-out: Activity; procedure, shortened: as §1
# CAKI-1 = assay: Growth inhibition of human Caki1 cells assessed as cell growth at 10^-5 M after 48 hrs by sulforhodamine B assay; type: functional; settings: CAKI-1, 48 h, read-out: Activity; procedure, shortened: as §1
# UO-31 = assay: Growth inhibition of human UO31 cells assessed as cell growth at 10^-5 M after 48 hrs by sulforhodamine B assay; type: functional; settings: UO-31, 48 h, read-out: Activity; procedure, shortened: as §3
# MDA-MB-231 = assay: Growth inhibition of human MDA-MB-231 cells assessed as cell growth at 10^-5 M after 48 hrs by sulforhodamine B assay; type: functional; settings: MDA-MB-231, 48 h, read-out: Activity; procedure, shortened: as §2
# [1] = Growth inhibition of human Hs 578T cells assessed as cell growth at 10^-5 M after 48 hrs by sulforhodamine B assay; type: functional; settings: read-out: Activity; procedure, shortened: as §1
# HL-60 = assay: Cytotoxicity against human HL60 cells after 24 hrs by MTT assay; type: functional, cell-based; settings: HL-60, 24 h
# Procedure, shortened: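 HL-60 cells kept in RPMI 1640 with 10% FBS, no antibiotics, 37 °C, humidified 5% CO2. Cells (9 × 10^5 cells/mL) exposed to compound in 96-well plates for 24 h at 37 °C. MTT in PBS (5 mg/mL) added for 2 h, then DMSO, shaken 1 h and read photometrically. IC50 determined; cisplatin reference.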
# Escherichia coli = assay: Antibacterial activity against Escherichia coli assessed as zone of inhibition at 5 uL and 32 degC after 36 hrs by disk diffusion method; type: functional
# Procedure, shortened: (§4)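 Disc diffusion on AC agar, each strain spread evenly over the medium; test compounds given as 1% (w/v) DMSO solutions. Plates covered and incubated 36 h at 32 °C, then the diameter of the zone of inhibited growth measured in mm. Tetracycline served as antibacterial reference.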
# Staphylococcus equorum = assay: Antibacterial activity against Staphylococcus equorum assessed as zone of inhibition at 5 uL and 32 degC after 36 hrs at by disk diffusion method; type: functional; procedure, shortened: as §4
# Nakaseomyces glabratus = assay: Antifungal activity against Candida glabrata assessed as zone of inhibition at 5 uL and 28 degC after 36 hrs by disk diffusion method; type: functional
# Procedure, shortened: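 Agar disc diffusion with the test compound applied as a 1% (w/v) DMSO solution. Yeasts were grown on AC agar and Aspergillus niger on potato dextrose broth agar, each strain spread evenly. Plates were covered and kept 36 h at 28 °C, and the inhibition zone diameter was read in mm. Clotrimazole served as reference.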
# CCRF-CEM = assay: Growth inhibition of human CCRF-CEM cells assessed as cell growth at 10^-5 M after 48 hrs by sulforhodamine B assay; type: functional; settings: read-out: Activity; procedure, shortened: as §1
# RPMI-8226 = assay: Growth inhibition of human RPMI8226 cells assessed as cell growth at 10^-5 M after 48 hrs by sulforhodamine B assay; type: functional; settings: RPMI-8226, 48 h, read-out: Activity; procedure, shortened: as §2
# SR = assay: Growth inhibition of human SR cells assessed as cell growth at 10^-5 M after 48 hrs by sulforhodamine B assay; type: functional; settings: read-out: Activity; procedure, shortened: as §3
SMILES,growth at 10 µM (A549),growth at 10 µM (HOP-92),growth at 10 µM (NCI-H460),growth at 10 µM (NCI-H522),growth at 10 µM (HT-29),growth at 10 µM (KM12),growth at 10 µM (SW-620),growth at 10 µM (SF-295),growth at 10 µM (U-251),growth at 10 µM (MDA-MB-435),growth at 10 µM (SK-MEL-28),growth at 10 µM (UACC-62),growth at 10 µM (OVCAR-3),growth at 10 µM (OVCAR-4),growth at 10 µM (OVCAR-8),growth at 10 µM (SK-OV-3),growth at 10 µM (A498),growth at 10 µM (CAKI-1),growth at 10 µM (UO-31),growth at 10 µM (MDA-MB-231),further results
CC(C)CCC[C@@H](C)[C@H]1CC[C@H]2C3=CC[C@@H]4C(=O)C=CC(=O)[C@@H]4[C@@H]3CC[C@]12C,8.75%,-28.9%,2.88%,-46.1%,7.56%,-10.1%,20.4%,-25.6%,11.5%,-16.4%,-48.5%,-63.2%,2.72%,-9.33%,0.17%,10.5%,-6.21%,-56.3%,-67.9%,28.6%,growth at 10 µM [1]: 8.12%; IC50 (HL-60): 700 nM; diameter of the inhibition zone (DIZ) (Escherichia coli): inactive; diameter of the inhibition zone (DIZ) (Staphylococcus equorum): inactive; diameter of the inhibition zone (DIZ) (Nakaseomyces glabratus): inactive; growth at 10 µM (CCRF-CEM): 17%; growth at 10 µM (RPMI-8226): 8.72%; growth at 10 µM (SR): 13.2%
CC(C)CCC[C@@H](C)[C@H]1CC[C@H]2C3=CCn4c(=O)ccc(=O)n4[C@@H]3CC[C@]12C,-79.3%,-94%,-89.9%,-66.1%,-97.5%,-65.5%,-91.6%,-99.5%,-96.9%,-57.4%,-100%,-82.4%,-96.5%,-32.4%,-39.7%,-100%,-94.8%,-91.6%,-88.5%,-89.2%,growth at 10 µM [1]: -12.2%; IC50 (HL-60): 30 nM; diameter of the inhibition zone (DIZ) (Escherichia coli): inactive; diameter of the inhibition zone (DIZ) (Staphylococcus equorum): inactive; diameter of the inhibition zone (DIZ) (Nakaseomyces glabratus): 8 mm; growth at 10 µM (CCRF-CEM): -2.44%; growth at 10 µM (RPMI-8226): -41.5%; growth at 10 µM (SR): -34.6%
CC(C)CCC[C@@H](C)[C@H]1CC[C@H]2[C@@H]3CCN4C(=O)CCC(=O)N4[C@@H]3CC[C@]12C,84.1%,77.5%,107%,80.2%,87.9%,105%,93.2%,88.6%,106%,97.7%,76.4%,88.1%,104%,103%,93.5%,99.3%,89.2%,73.5%,76.3%,98.2%,growth at 10 µM [1]: 97%; IC50 (HL-60): 30000 nM; diameter of the inhibition zone (DIZ) (Escherichia coli): 11 mm; diameter of the inhibition zone (DIZ) (Staphylococcus equorum): 9 mm; diameter of the inhibition zone (DIZ) (Nakaseomyces glabratus): inactive; growth at 10 µM (CCRF-CEM): 87.4%; growth at 10 µM (RPMI-8226): 56.6%; growth at 10 µM (SR): 79.7%

# Source: ChEMBL document CHEMBL1806372, “Cytotoxic ring A-modified steroid analogues derived from Grundmann's ketone” (Eur J Med Chem, 2011)
